Laboratory results from ChEMBL document CHEMBL4819122, “Novel 4-(piperazin-1-yl)quinolin-2(1H)-one bearing thiazoles with antiproliferative activity through VEGFR-2-TK inhibition” (Bioorg Med Chem, 2021).
Activity calls are given as the source filed them. No cut-off for these calls is given here.

Tests used:
MDA-MB-231 = assay: Cytotoxicity against human MDA-MB-231 assessed as growth inhibition at 10 uM by NCI protocol relative to control; format: functional; settings: read-out: GI
Method in brief: (§1)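 Run by NCI as a single-dose screen at 10 μM across the sixty-cell-line panel, which covers nine human tumour tissue types. The read-out is percent growth inhibition of treated cells relative to untreated cells.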

DU-145 = assay: Cytotoxicity against human DU-145 assessed as growth inhibition at 10 uM by NCI protocol relative to control; format: functional; settings: read-out: GI; method in brief: as §1
U-251 = assay: Cytotoxicity against human U251 assessed as growth inhibition at 10 uM by NCI protocol relative to control; format: functional; settings: read-out: GI
Method in brief: (§2)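 Run by the NCI under its standard protocol: one dose of 10 μM against a sixty-line panel from nine human tumour tissues. Result given as percent growth inhibition of treated cells relative to untreated cells.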

HL-60 = assay: Cytotoxicity against human HL60 assessed as growth inhibition at 10 uM by NCI protocol relative to control; format: functional; settings: read-out: GI; method in brief: as §1
NCI-H23 = assay: Cytotoxicity against human NCI-H23 assessed as growth inhibition at 10 uM by NCI protocol relative to control; format: functional; settings: read-out: GI; method in brief: as §1
T47D = assay: Cytotoxicity against human T-47D assessed as growth inhibition at 10 uM by NCI protocol relative to control; format: functional; settings: read-out: GI; method in brief: as §2
OVCAR-3 = assay: Cytotoxicity against human OVCAR-3 assessed as growth inhibition at 10 uM by NCI protocol relative to control; format: functional; settings: read-out: GI; method in brief: as §1
COLO 205 = assay: Cytotoxicity against human COLO 205 assessed as growth inhibition at 10 uM by NCI protocol relative to control; format: functional; settings: read-out: GI; method in brief: as §1
MDA-MB-435 = assay: Cytotoxicity against human MDA-MB-435 assessed as growth inhibition at 10 uM by NCI protocol relative to control; format: functional, cell-based; method in brief: as §1
HCT-116 = assay: Cytotoxicity against human HCT-116 assessed as growth inhibition at 10 uM by NCI protocol relative to control; format: functional; settings: read-out: GI; method in brief: as §1
SN12C = assay: Cytotoxicity against human SN12C assessed as growth inhibition at 10 uM by NCI protocol relative to control; format: functional; settings: read-out: GI; method in brief: as §2
CCRF-CEM = assay: Cytotoxicity against human CCRF-CEM assessed as growth inhibition at 10 uM by NCI protocol relative to control; format: functional; settings: read-out: GI; method in brief: as §1
OVCAR-4 = assay: Cytotoxicity against human OVCAR-4 assessed as growth inhibition at 10 uM by NCI protocol relative to control; format: functional; settings: read-out: GI; method in brief: as §1
UO-31 = assay: Cytotoxicity against human UO31 assessed as growth inhibition at 10 uM by NCI protocol relative to control; format: functional; settings: read-out: GI; method in brief: as §2
A549 = assay: Cytotoxicity against human A549 assessed as growth inhibition at 10 uM by NCI protocol relative to control; format: functional; settings: read-out: GI; method in brief: as §1
786-0 = assay: Cytotoxicity against human 786-0 assessed as growth inhibition at 10 uM by NCI protocol relative to control; format: functional; settings: read-out: GI; method in brief: as §1
SK-MEL-5 = assay: Cytotoxicity against human SK-MEL-5 assessed as growth inhibition at 10 uM by NCI protocol relative to control; format: functional; settings: read-out: GI; method in brief: as §1
PC-3 = assay: Cytotoxicity against human PC3 assessed as growth inhibition at 10 uM by NCI protocol relative to control; format: functional; settings: read-out: GI; method in brief: as §1
ACHN = assay: Cytotoxicity against human ACHN assessed as growth inhibition at 10 uM by NCI protocol relative to control; format: functional; settings: read-out: GI; method in brief: as §1
SR = assay: Cytotoxicity against human SR assessed as growth inhibition at 10 uM by NCI protocol relative to control; format: functional; settings: read-out: GI; method in brief: as §2
SK-MEL-2 = assay: Cytotoxicity against human SK-MEL-2 assessed as growth inhibition at 10 uM by NCI protocol relative to control; format: functional; settings: read-out: GI; method in brief: as §1
HT-29 = assay: Cytotoxicity against human HT29 assessed as growth inhibition at 10 uM by NCI protocol relative to control; format: functional; settings: read-out: GI; method in brief: as §1
SW-620 = assay: Cytotoxicity against human SW-620 assessed as growth inhibition at 10 uM by NCI protocol relative to control; format: functional; settings: read-out: GI; method in brief: as §2
OVCAR-8 = assay: Cytotoxicity against human OVCAR-8 assessed as growth inhibition at 10 uM by NCI protocol relative to control; format: functional; settings: read-out: GI; method in brief: as §1
KM12 = assay: Cytotoxicity against human KM12 assessed as growth inhibition at 10 uM by NCI protocol relative to control; format: functional; settings: read-out: GI; method in brief: as §1
SK-MEL-28 = assay: Cytotoxicity against human SK-MEL-28 assessed as growth inhibition at 10 uM by NCI protocol relative to control; format: functional; settings: read-out: GI; method in brief: as §1
UACC-62 = assay: Cytotoxicity against human UACC-62 assessed as growth inhibition at 10 uM by NCI protocol relative to control; format: functional; settings: read-out: GI; method in brief: as §2
RXF 393 = assay: Cytotoxicity against human RXF 393 assessed as growth inhibition at 10 uM by NCI protocol relative to control; format: functional; settings: read-out: GI; method in brief: as §1
EKVX = assay: Cytotoxicity against human EKVX assessed as growth inhibition at 10 uM by NCI protocol relative to control; format: functional; settings: read-out: GI; method in brief: as §1
MOLT-4 = assay: Cytotoxicity against human MOLT-4 assessed as growth inhibition at 10 uM by NCI protocol relative to control; format: functional; settings: read-out: GI; method in brief: as §1
HOP-92 = assay: Cytotoxicity against human HOP-92 assessed as growth inhibition at 10 uM by NCI protocol relative to control; format: functional; method in brief: as §1
IGROV-1 = assay: Cytotoxicity against human IGROVI assessed as growth inhibition at 10 uM by NCI protocol relative to control; format: functional; settings: read-out: GI; method in brief: as §1
SNB-75 = assay: Cytotoxicity against human SNB-75 assessed as growth inhibition at 10 uM by NCI protocol relative to control; format: functional; settings: read-out: GI; method in brief: as §2
Malme-3M = assay: Cytotoxicity against human MALME-3M assessed as growth inhibition at 10 uM by NCI protocol relative to control; format: functional; settings: read-out: GI; method in brief: as §1
SF-295 = assay: Cytotoxicity against human SF-295 assessed as growth inhibition at 10 uM by NCI protocol relative to control; format: functional; settings: read-out: GI; method in brief: as §1
MCF7 = assay: Cytotoxicity against human MCF7 assessed as growth inhibition at 10 uM by NCI protocol relative to control; format: functional; settings: read-out: GI; method in brief: as §1
Hs-578T = assay: Cytotoxicity against human HS 578T assessed as growth inhibition at 10 uM by NCI protocol relative to control; format: functional; settings: read-out: GI; method in brief: as §1
K562 = assay: Cytotoxicity against human K-562 assessed as growth inhibition at 10 uM by NCI protocol relative to control; format: functional; settings: read-out: GI; method in brief: as §1
SF-268 = assay: Cytotoxicity against human SF-268 assessed as growth inhibition at 10 uM by NCI protocol relative to control; format: functional; settings: read-out: GI; method in brief: as §1
SNB-19 = assay: Cytotoxicity against human SNB-19 assessed as growth inhibition at 10 uM by NCI protocol relative to control; format: functional; settings: read-out: GI; method in brief: as §2
MDA-MB-468 = assay: Cytotoxicity against human MDA-MB-468 assessed as growth inhibition at 10 uM by NCI protocol relative to control; format: functional; settings: read-out: GI; method in brief: as §1
NCI-H226 = assay: Cytotoxicity against human NCI-H226 assessed as growth inhibition at 10 uM by NCI protocol relative to control; format: functional; settings: read-out: GI; method in brief: as §1
NCI-H322M = assay: Cytotoxicity against human NCI-H322M assessed as growth inhibition at 10 uM by NCI protocol relative to control; format: functional; settings: read-out: GI; method in brief: as §1

## O=C(CN1CCN(c2cc(=O)n(-c3ccccc3)c3ccccc23)CC1)Nc1nc(-c2ccccc2)cs1
MDA-MB-231
  inhibition of growth at 10 µM: 37.5%
DU-145
  inhibition of growth at 10 µM: 27.3%
U-251
  inhibition of growth at 10 µM: 40.8%
HL-60
  inhibition of growth at 10 µM: 62.9%
NCI-H23
  inhibition of growth at 10 µM: 39.2%
T47D
  inhibition of growth at 10 µM: 83.4%
OVCAR-3
  inhibition of growth at 10 µM: 27.5%
COLO 205
  inhibition of growth at 10 µM: 39.9%
MDA-MB-435
  growth inhibition (GI): inactive
HCT-116
  inhibition of growth at 10 µM: 46.6%
SN12C
  inhibition of growth at 10 µM: 17.9%
CCRF-CEM
  inhibition of growth at 10 µM: 60.4%
OVCAR-4
  inhibition of growth at 10 µM: 76.7%
UO-31
  inhibition of growth at 10 µM: 58.4%
A549
  inhibition of growth at 10 µM: 43.8%
786-0
  inhibition of growth at 10 µM: 10.7%
SK-MEL-5
  inhibition of growth at 10 µM: 94.7%
PC-3
  inhibition of growth at 10 µM: 67.5%
ACHN
  inhibition of growth at 10 µM: 36.2%
SR
  inhibition of growth at 10 µM: 48.7%
SK-MEL-2
  inhibition of growth at 10 µM: 11.1%
HT-29
  inhibition of growth at 10 µM: 27%
SW-620
  inhibition of growth at 10 µM: 31.4%
OVCAR-8
  inhibition of growth at 10 µM: 30.2%
KM12
  inhibition of growth at 10 µM: 37%
SK-MEL-28
  inhibition of growth at 10 µM: 28.8%
UACC-62
  inhibition of growth at 10 µM: 36.1%
RXF 393
  inhibition of growth at 10 µM: 23.1%
EKVX
  inhibition of growth at 10 µM: 54.5%
MOLT-4
  inhibition of growth at 10 µM: 82.2%
HOP-92
  growth inhibition (GI): inactive
IGROV-1
  inhibition of growth at 10 µM: 32.5%
SNB-75
  inhibition of growth at 10 µM: 28.4%
Malme-3M
  inhibition of growth at 10 µM: 30.3%
SF-295
  inhibition of growth at 10 µM: 33.3%
MCF7
  inhibition of growth at 10 µM: 72.4%
Hs-578T
  inhibition of growth at 10 µM: 17.1%
K562
  inhibition of growth at 10 µM: 77.6%
SF-268
  inhibition of growth at 10 µM: 20.8%
SNB-19
  inhibition of growth at 10 µM: 14.8%
MDA-MB-468
  inhibition of growth at 10 µM: 86.7%
NCI-H226
  inhibition of growth at 10 µM: 51.8%
NCI-H322M
  inhibition of growth at 10 µM: 10.6%
